Cneo AK release – Cryptococcus neoformans lysis via adenylate kinase release. AID 651654. C. neoformans lysis, adenylate kinase release luminescence, 4 h; normalised: neutral wells 0, clomiphene wells 100. 0.2% of 360,000 active. lysis activity, % at 15 µM;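 active means mean lysis activity across replicates of at least 80%, whatever share of replicates individually reach that level; inactive means mean lysis activity below 80%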
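Assay system: C. neoformans cells. Amount: yeast cell density of 5 × 10^6 cells/mL. Technique: AK luminescence. Buffer or medium: YPD. Times: static 4 h at 37 °C with compound, 1 h detection. Dosing: single-point compound dose. Read-out: lysis from increased AK signal.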
miR-122 sensor – blocks miR-122 activity in Huh7 sensor cells; Huh7 miR-122 Renilla luciferase sensor, 48 h; neutral wells = 0, positive control = 100; activation (reporter increase), % at 12.5 µM; 0.3% of 340,000 active; AID 602342;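 active means mean replicate activation score at least 90 and every replicate individually at or above 90; inconclusive means only one of the two criteria met; inactive means neither criterion met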;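 further: higher luciferase means less miR-122 activity so hits act as miR-122 inhibitors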
DENV2 CPE – protects cells from dengue virus 2 cytopathic effect; DENV2-infected cells, cytopathic effect rescue, plate reader; CPE inhibition, % at 9.99 µM; 1.7% of 350,000 active; AID 651640; in the data active means CPE inhibition above about 20%, passing the limit was not always enough; inconclusive means no clear call, values can overlap the other calls; tested in BHK-21 cells;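 further: 0% = median of neutral control wells and 100% = median of positive control wells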
E-selectin induc – E-selectin induction on HUVECs. HUVEC E-selectin immunofluorescence imaging; normalized: neutral wells 0, TNF-alpha wells 100. activation, % at 7.58 µM. 0.37% of 260,000 active. AID 686992;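 active means mean E-selectin-positive cell signal at least 10% of the positive control, reached in at least 60% of replicates, without over 20% cell loss; inconclusive means no rule given, readout overlaps actives, possibly toxicity-flagged; inactive means the rest, including those meeting only one limit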
Target sequence (P16581 whole entry, looked up): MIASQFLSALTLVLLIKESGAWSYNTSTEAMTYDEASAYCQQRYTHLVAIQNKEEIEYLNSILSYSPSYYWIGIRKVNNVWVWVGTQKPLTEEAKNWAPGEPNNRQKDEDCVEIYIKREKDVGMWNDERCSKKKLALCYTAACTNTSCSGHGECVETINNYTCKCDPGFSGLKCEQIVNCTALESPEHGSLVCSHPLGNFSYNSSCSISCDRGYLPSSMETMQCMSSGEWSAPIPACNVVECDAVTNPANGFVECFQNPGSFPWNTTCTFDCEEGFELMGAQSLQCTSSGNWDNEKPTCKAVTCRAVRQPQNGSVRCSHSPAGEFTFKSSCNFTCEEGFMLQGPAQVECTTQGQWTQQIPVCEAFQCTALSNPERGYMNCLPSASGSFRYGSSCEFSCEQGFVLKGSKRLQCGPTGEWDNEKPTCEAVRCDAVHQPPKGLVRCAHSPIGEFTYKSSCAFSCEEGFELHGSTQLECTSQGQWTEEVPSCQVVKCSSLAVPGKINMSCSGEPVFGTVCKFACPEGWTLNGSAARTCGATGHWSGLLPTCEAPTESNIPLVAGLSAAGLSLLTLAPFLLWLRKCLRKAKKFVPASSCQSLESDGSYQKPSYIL
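Assay system: HUVEC, human umbilical vein endothelial cells / Amount: 3,000 HUVEC/well / Controls: TNF-alpha positive control, DMSO neutral control / Compound dosing: single concentration / Medium: EGM-2 over gelatin coat / Evaluation: percent E-selectin-positive cells / Signal: immunofluorescence imaging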
Ecoli rRNA inh – inhibits bacterial ribosomal RNA function over humanized ribosomes | E. coli WT GFP vs humanized-ribosome RFP mutants, fluorescence, 24 h; hits give low values; DMSO median 0, no signal -100 | GFP signal change (wild-type ribosome), % (no concentration beside the values) | 1.6% of 350,000 active;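 active means significant combined selectivity score with lowered wild-type GFP, culture density cut under 30%, mutant RFP and density less affected; inactive means any of these conditions unmet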
AID977621 – wild-type E. coli growth inhibition versus H69 humanized strain – H69 mutant RFP, wild-type GFP, cherry-pick, dose response; fluorescence, 24 h; 1,900 tested, under 10 active; activity change, negative = inhibition at 50 µM; shares compounds with Ecoli rRNA inh;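 active means Wild-type ribosome reporter drop at least double the humanized mutant ribosome reporter drop, growth loss under a set limit; inconclusive means no clear call, values can overlap the other calls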;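 further: wild-type GFP and H69 mutant RFP strains grown together 50/50 in each well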
AID977628 – E. coli growth inhibition, wild-type GFP versus h24 humanized RFP strain, dose response, h24 mutant RFP vs wild-type GFP, cherry-pick; shares compounds with Ecoli rRNA inh; E. coli WT GFP strain growth, fluorescence, 24 h; activity change, negative = inhibition at 50 µM; 1,900 tested, under 10 active; AID 977628;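 active means compound lowering the normal-ribosome reporter at least twice as much as the humanized-ribosome reporter, growth loss under a set limit; inconclusive means no clear call, values can overlap the other calls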;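 further: wild-type GFP and h24 humanized RFP strains co-cultured 1 to 1 per well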
* hit, by the source's call; ? = inconclusive; . = not tested or not shown; [ ] = dose if it differs, or a comment. Rows were chosen to be rich in hits. Some 3.1% of all compounds tested hit in one or more screens of this group.

SMILES	Cneo AK release	miR-122 sensor	DENV2 CPE	E-selectin induc	Ecoli rRNA inh	AID977621	AID977628
CC(C)Cn1c(=O)c2ccccc2c2ccccc2c1=O	-1	0	7	.	-28*	-5.1	.
Cc1cc(C)c(OCCN(C)Cc2ccccc2)c(Br)c1	.	.	-2	-2	-23*	4.1	-8.3
CC1(C)CC(=O)c2cnc(N3CCc4ccccc43)nc2C1	.	.	8	4	-34*	-2.7	.
O=C(Nc1nc(-c2ccc([N+](=O)[O-])cc2)cs1)c1c(F)cccc1F	0	-4	-7	0	2	.	.
CCc1nnc(NS(=O)(=O)c2ccc(NC(=O)c3ccc(Cl)cc3)cc2)s1	.	.	3	.	-17	.	.
CCOc1ccc(NC(=O)Cc2ccccc2)c([N+](=O)[O-])c1	4	13	.	.	.	.	.
O=S(=O)(c1ccc(Cl)cc1)N1CCN=C1SCc1cccc(Cl)c1	.	.	-1	-1	-23*	-5.5	.
Cc1ccccc1Nc1c(-c2cccnc2)nc2ccc(Br)cn12	.	-4	-3	0	-25*	6.9	0.28
COc1ccc(CN2C(=O)CC(Cc3cc(C)cc(C)c3)C2=O)cc1OC (stereo not drawn)	.	.	1	-2	-20*	-7.8	.
C[C@@H]1CCCCO[C@H](CN(C)C)[C@H](C)CN([C@H](C)CO)C(=O)c2cc(NC(=O)Nc3cccc4ccccc34)ccc2O1	5	-11[16.7 µM]	74*	0	-1	-24	.
COC(=O)CNC(=O)COC(=O)c1ccc(Cl)nc1	2	-5	0	8	-19*	-8.5	-5.9
O=C(C1CCOCC1)N1[C@H](CO)[C@@H](c2ccccc2)C12CN(Cc1cccc(Cl)c1)C2	.	.	-8	0	2	.	.
COc1ccc(C(=O)C[n+]2ccc3c(c2)nc(-c2cc(OC)c(OC)cc2OC)n3C)cc1	2	-6	11	.	-28*	?	-10
CC1CCN(C(=O)C2CCN(S(=O)(=O)c3cccs3)CC2)CC1	-1	0	-1	.	.	.	.
COc1cc(C(=O)Oc2cccc(C=O)c2)cc(OC)c1OC	1	-7	.	.	.	.	.
COc1ccc(N(CCC(=O)O)S(=O)(=O)c2ccc(C)cc2C)cc1	.	.	15	1	-17*	3.8	-9.3
O=S(=O)(NC1c2cccc3cccc(c23)C1Sc1ncccn1)c1ccccc1 (stereo not drawn)	.	.	2	0	-24*	-7.5	?
CCOC(=O)[C@]12CCC=C1N(CCC1=CCCCC1)C(=O)[C@H](CC(=O)NCc1ccccc1)C2	.	.	-9	.	3	.	.
COC(=O)c1cc2c(c3c4cc(F)ccc4n(S(=O)(=O)c4cccc(C)c4)c13)C(=O)N(Cc1ccco1)C2	.	.	18	0	-17*	-19	-9.8
C[C@@H]1CN([C@@H](C)CO)C(=O)c2cc(NC(=O)Nc3cccc4ccccc34)ccc2O[C@@H](C)CCCCO[C@H]1CN(C)C	6	-5[16.7 µM]	-18	0	-1	-6.2	2.7
Nc1ccc2nc(-c3ccc(Cl)cc3)[nH]c2c1	-1	4	-10	3	-17*	.	-8.8
CS(=O)(=O)Nc1ccc2c(c1)[C@H]1C[C@H](CC(=O)NCc3ccc(Cl)cc3)O[C@H](CO)[C@H]1O2	60	-3[16.7 µM]	9	0	-5	.	.
O=S(=O)(NCCc1ccncc1)c1ccc(F)cc1	0	.	13	0	6	.	.
CCC(=O)Nc1ccc2c(c1)OC[C@@H](C)N(Cc1nccs1)C[C@@H](C)[C@H](OC)CN(C)C2=O	.	.	.	.	-1	.	.
CC(C)C[C@H]1COc2cc(Br)ccc2S(=O)(=O)N1	6	9	-3	-1	-22*	0.022	?
CNC[C@H]1OCCCC[C@H](C)Oc2ccc(NS(=O)(=O)c3cn(C)cn3)cc2C(=O)N([C@@H](C)CO)C[C@@H]1C	-1	31[16.7 µM]	1	0	8	.	.

High-throughput results deposited in PubChem by Broad Institute.
